Data taken from ChEMBL document CHEMBL2057104, “Identification of myricetin and scutellarein as novel chemical inhibitors of the SARS coronavirus helicase, nsP13” (Bioorg Med Chem Lett, 2012).
Activity calls are given as the source filed them.

Tests used:
Hepacivirus hominis [1] = assay: Inhibition of HCV NS3 helicase overexpressed in Escherichia coli BL21(DE3) assessed as inhibition of DNA unwinding activity at 10 uM by FRET assay
[2] = tested on: Severe acute respiratory syndrome-related coronavirus; assay: Inhibition of SARS coronavirus nsP13 helicase activity expressed in Escherichia coli Rosetta assessed inhibition of DNA unwinding activity at 10 uM by FRET assay
Method in brief: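 FRET dsDNA-unwinding assay using fluorescein/TAMRA-labelled duplex. When nsP13 unwinds the duplex, fluorescein emission is unquenched. Compound was added to the unwinding reaction at 10 µM, and fluorescence was read at 535 nm.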

Hepacivirus hominis [3] = assay: Inhibition of HCV NS3 helicase ATP hydrolysis activity overexpressed in Escherichia coli BL21(DE3) assessed as inhibition of inorganic phosphate release by AM/MG-based colometric analysis in the presence of M13 ssDNA

Measured: inhibition

O=c1c(O)c(-c2ccccc2)oc2cc(O)cc(O)c12
inactive: all assays above

O=c1c(-c2ccc(O)cc2)coc2cc(O[C@@H]3O[C@H](CO)[C@@H](O)[C@H](O)[C@H]3O)ccc12
inactive: all assays above

O=C(/C=C/c1ccccc1)NCCCCNC(=O)Cc1ccc(O)cc1
inactive: all assays above

COc1c(O)cc2oc3cc(O)c4c(c3c(=O)c2c1CC=C(C)C)OC(C)(C)CC4
inactive: all assays above

O=c1cc(-c2ccccc2)oc2cc(O)cc(O)c12
inactive: all assays above

COc1c(O)cc2oc3cc(O)c(CC=C(C)C)c(O)c3c(=O)c2c1CC=C(C)C
inactive: all assays above

C[C@H]1[C@H](C)CC[C@]2(C(=O)O)CC[C@]3(C)C(=CC[C@@H]4[C@@]5(C)CC[C@H](O)C(C)(C)[C@@H]5CC[C@]43C)[C@H]12
inactive: all assays above

CCCCCCCCCCCCC/C=C1/C(=O)O[C@H](C)[C@@H]1O
inactive: all assays above

C/C=C(/C)C(=O)O[C@H]1Cc2c(cc3oc(C)cc(=O)c3c2O)OC1(C)C
inactive: all assays above

COc1ccc(-c2oc3c(CC=C(C)C)c(O[C@@H]4O[C@H](CO)[C@@H](O)[C@H](O)[C@H]4O)cc(O)c3c(=O)c2O[C@@H]2O[C@@H](C)[C@H](O)[C@@H](O)[C@H]2O)cc1
inactive: all assays above

O=c1c(O)c(-c2ccc(O)cc2)oc2cc(O)cc(O)c12
inactive: all assays above

O=C(/C=C/c1ccccc1)NCCCCNC(=O)c1ccc(O)cc1
inactive: all assays above

C[C@H]1[C@H](C)CC[C@]2(C)CC[C@]3(C)C(=CC[C@@H]4[C@@]5(C)CC[C@H](O)C(C)(C)[C@@H]5CC[C@]43C)[C@H]12
inactive: all assays above

COc1ccc(C(=O)O[C@H]2[C@@H]3C=CO[C@@H](O[C@@H]4O[C@H](CO)[C@@H](O)[C@H](O)[C@H]4O)[C@@H]3[C@@]3(CO)O[C@@H]23)cc1O
inactive: all assays above

C=C(C)[C@@H](C)CC[C@@H](C)[C@H]1CC[C@@]2(C)[C@@H]3CC[C@H]4C(C)(C)C(=O)CC[C@]4(C)C3=CC[C@]12C
inactive: all assays above

O=c1cc(-c2ccccc2)oc2cc(O)c(O)c(O)c12
inactive: all assays above

O=C(O)[C@H]1O[C@@H](Oc2cc3oc(-c4ccc(O)cc4)cc(=O)c3c(O)c2O)[C@H](O)[C@@H](O)[C@@H]1O
inactive: all assays above

CC(C)=CCC[C@](C)(O[C@@H]1O[C@H](CO[C@@H]2O[C@H](CO)[C@@H](O)[C@H](O)[C@H]2O)[C@@H](O)[C@H](O)[C@H]1O)[C@H]1CC[C@]2(C)[C@@H]1[C@H](O)C[C@@H]1[C@@]3(C)CC[C@H](O[C@@H]4O[C@H](CO)[C@@H](O)[C@H](O)[C@H]4O[C@@H]4O[C@H](CO)[C@@H](O)[C@H](O)[C@H]4O)C(C)(C)[C@@H]3CC[C@]12C
inactive: all assays above

O=C1C[C@@H](c2ccc(O)cc2)Oc2cc(O)cc(O)c21
inactive: all assays above

C/C=C(/C)C(=O)O[C@H]1Cc2c(cc3oc(CO)cc(=O)c3c2O)OC1(C)C
inactive: all assays above

CC(C)=CCC[C@](C)(O[C@@H]1O[C@H](CO[C@@H]2O[C@H](CO)[C@@H](O)[C@H](O)[C@H]2O)[C@@H](O)[C@H](O)[C@H]1O)[C@H]1CC[C@]2(C)[C@@H]1[C@H](O)C[C@@H]1[C@@]3(C)CC[C@H](O[C@@H]4O[C@H](CO)[C@@H](O)[C@H](O)[C@H]4O)C(C)(C)[C@@H]3CC[C@]12C
inactive: all assays above

C=C(C)C(C)CC[C@@H](C)[C@H]1CC[C@@]2(C)[C@@H]3CC[C@H]4C(C)(C)C(=O)CC[C@]4(C)C3=CC[C@]12C (some centres not stated)
inactive: all assays above

C[C@H]1[C@@H](O)CC[C@@H]2[C@]1(C)CC[C@H]1[C@@]2(C)CC[C@@]2(C)[C@@H]3CC(C)(C)CC[C@]3(C)CC[C@]12C
inactive: all assays above

C[C@@H]1O[C@@H](O[C@H]2[C@H](Oc3cc(O)c4c(c3)O[C@H](c3ccc(O)cc3)CC4=O)O[C@H](CO)[C@@H](O)[C@@H]2O)[C@H](O)[C@H](O)[C@H]1O
inactive: all assays above

COc1c2c(cc3oc(C)cc(=O)c13)OC(C(C)(C)O)C2 (configuration not stated)
inactive: all assays above

C=C1CC[C@@H]2[C@H]([C@H]3[C@H]1CC[C@]3(C)O)C2(C)C
inactive: all assays above

COc1ccc(C(=O)O[C@H]2[C@@H]3C=CO[C@@H](O[C@@H]4O[C@H](CO)[C@@H](O)[C@H](O)[C@H]4O)[C@@H]3[C@@]3(CO)O[C@@H]23)cc1OC
inactive: all assays above

O=C(/C=C/c1ccc(O)cc1)c1ccc(O)cc1O
inactive: all assays above

C=C(C)[C@@H]1CC[C@]2(C(=O)O)CC[C@]3(C)[C@H](CC[C@@H]4[C@@]5(C)CC[C@H](O)C(C)(C)[C@@H]5CC[C@]43C)[C@@H]12
inactive: all assays above

CC1(C)CC[C@]2(C(=O)O)CC[C@]3(C)C(=CC[C@@H]4[C@@]5(C)CC[C@H](O)C(C)(C)[C@@H]5CC[C@]43C)[C@@H]2C1
inactive: all assays above

C=C[C@]1(C)CC[C@@]2(C)C3=CCC[C@](C)(CO)[C@@H]3CC[C@@H]2C1
inactive: all assays above

C=CCc1cc(OC)c(O)c(OC)c1
inactive: all assays above

CC(C)=CCc1c(O)cc2oc3cc(O)c(O)c(CC=C(C)C)c3c(=O)c2c1O
inactive: all assays above

CC(C)=CCOc1c2occc2cc2ccc(=O)oc12
inactive: all assays above
